Test results: paper PMC3159713 (Bioorganic & medicinal chemistry letters, 2011)

Columns and labels:
[1] = target: Norwalk virus 3C protease (Norovirus, UniProt Q83883); assay: Recombinant NV protease fluorogenic; format: biochemical; conditions: for IC50 column: designated inactive (percent inhibition < 25): incubated with the enzyme for 30 minutes at an [I]/[S] ratio of 25
murine norovirus (MNV) = assay: Murine norovirus replication in RAW267.4 cells; format: cell-based, murine norovirus-1 (MNV-1); conditions: MNV-1 at MOI of 2, TCID50 assay
[2] = tested on: Norwalk norovirus (NV replicon-harboring HG23 cells); assay: Cell-based NV replicon system; parameters: species or system Norwalk virus; conditions: NV genome levels at 24 hr post-treatment
Summary of the method: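 Norwalk virus replicon-harbouring HG23 cells, 1 day old and 80-90% confluent, were treated with the test compound from 0 (mock-DMSO) to 320 μM. NV genome was measured by qRT-PCR. ED50 was determined from NV genome levels at 24 hr post-treatment.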

HG23 cells = assay: Cell cytotoxicity assay kit in HG23 cells; format: cell-based; conditions: 48 hr of treatment

Chain of Norwalk virus 3C protease (Q83883 1101-1281): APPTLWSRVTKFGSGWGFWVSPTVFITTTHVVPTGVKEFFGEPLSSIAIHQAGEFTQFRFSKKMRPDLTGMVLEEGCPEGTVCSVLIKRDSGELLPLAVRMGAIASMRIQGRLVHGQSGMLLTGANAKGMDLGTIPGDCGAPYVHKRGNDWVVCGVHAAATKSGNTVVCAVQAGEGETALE

| Inhibition of Norwalk virus 3C protease (in words) [1] | IC50 column: designated inactive (percent inhibition < 25) [1] | Structure (SMILES) | ED50, replication of murine norovirus (MNV) (murine norovirus (MNV)) [µM] | ED50 (effective dose that inhibits 50% of norovirus replication) [2] [µM] | TD50 (median toxic dose) (HG23 cells) [µM] |
| --- | --- | --- | --- | --- | --- |
| devoid of inhibitory activity | Inactive ^a | CC(C)C[C@H](NC(=O)OCc1ccccc1)C(=O)N[C@@H](CC1CCNC1=O)C(=O)C(=O)NC(C)C (some centres unmarked) [Compound 10] |  |  |  |
|  | Inactive ^a | CC(C)C[C@H](NC(=O)CNC(=O)OCc1ccccc1)C(=O)N[C@H](CO)CC1CCNC1=O (some centres unmarked) [Compound 6] |  |  |  |
| sub-micromolar inhibitor |  | CCCC[C@H](NC(=O)CNC(=O)OCc1ccccc1)C(=O)N[C@H](C=O)CC1CCNC1=O (some centres unmarked) [Compound 7] |  |  |  |
|  | Inactive ^a | CCCC[C@H](NC(=O)CNC(=O)OCc1ccccc1)C(=O)N[C@H](CO)CC1CCNC1=O (some centres unmarked) [Compound 8] |  |  |  |
|  |  | CC(C)C[C@H](NC(=O)CNC(=O)OCc1ccccc1)C(=O)N[C@H](C=O)CC1CCNC1=O (some centres unmarked) [Compound 5] | 20.3 | 7.8 | > 320 |
|  | Inactive ^a | O=C[C@H](CC1CCNC1=O)NC(=O)[C@H](Cc1ccccc1)NC(=O)N1CCOCC1 (some centres unmarked) [Compound 2] |  |  |  |

| Structure (SMILES) | Inhibition of Norwalk virus 3C protease (in words) [1] | IC50 column: designated inactive (percent inhibition < 25) [1] | ED50, replication of murine norovirus (MNV) (murine norovirus (MNV)) [µM] | ED50 (effective dose that inhibits 50% of norovirus replication) [2] [µM] | TD50 (median toxic dose) (HG23 cells) [µM] |
| --- | --- | --- | --- | --- | --- |
| CC(C)C[C@H](NC(=O)OCc1ccccc1)C(=O)N[C@H](C=O)CC1CCNC1=O (some centres unmarked) [Compound 4] | dose-dependent inhibition |  | 5.5 | 2.1 | > 320 |
| CC(C)C[C@H](NC(=O)OCc1ccccc1)C(=O)N[C@H](CO)CC1CCNC1=O (some centres unmarked) [Compound 3] |  | Inactive ^a |  |  |  |
